Experimental data as given in article PMC4401318 (ACS Chemical Neuroscience, 2015).
Entries after “also recorded” stand apart in the source; their conditions may differ. Marks after values point to notes of the source that are not given here.

Legend:
KOP receptor [1] = molecular target: T1, KOP receptor (Homo sapiens, UniProt P41145); assay: biochemical
DOP receptor [2] = molecular target: T2, DOP receptor (Homo sapiens, UniProt P41143); assay: Radioligand competition binding, DOP
KOP receptor [3] = molecular target: T1, KOP receptor; assay: Radioligand competition binding, KOP
MOP receptor [4] = molecular target: T3, MOP receptor (Homo sapiens, UniProt P35372); assay: biochemical
DOP receptor [5] = molecular target: T2, DOP receptor; assay: [35S]GTPγS binding stimulation; assay type: biochemical; settings: for [35S]GTPγS DOP % stim: compared to standard agonist DPDPE
NOP receptor [6] = molecular target: T4, NOP receptor (Homo sapiens, UniProt P41146); assay: [35S]GTPγS binding stimulation; assay type: biochemical; settings: for intrinsic (agonist) activity in [35S]GTPγS assay at any of the opioid receptors: NOP, KOP, MOP and DOP, up to 10 μM; for [35S]GTPγS NOP % stim: compared to standard agonist N/OFQ
DOP receptor [7] = molecular target: T2, DOP receptor; assay: Inhibition of agonist-stimulated [35S]GTPγS binding, DOP; assay type: biochemical
NOP receptor [8] = molecular target: T4, NOP receptor; assay: Inhibition of agonist-stimulated [35S]GTPγS binding, NOP; assay type: biochemical; settings: for nature of antagonism at NOP: agonist nociceptin concentration-response curves
NOP receptor [9] = molecular target: T4, NOP receptor; assay: Radioligand competition binding, NOP
KOP receptor [10] = molecular target: T1, KOP receptor; assay: Inhibition of agonist-stimulated [35S]GTPγS binding, KOP; assay type: biochemical; settings: agonist U69,593 concentration-response curves; listed as AT-076
Summary of the method: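 CHO cells stably expressing human KOP cDNA, grown in DMEM/10% FBS with 0.4 mg/mL G418. Membranes were washed into 20 mM HEPES, 10 mM MgCl2, 100 mM NaCl, pH 7.4. Membranes (8–15 μg protein) were incubated 60 min at 25 °C with 50 pM [35S]GTPγS and 10 μM GDP. U69,593 concentration–response curves were run at several fixed test-compound concentrations. Binding was read by filtration and scintillation counting. Antagonism type was assigned by Schild regression.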

MOP receptor [11] = molecular target: T3, MOP receptor; assay type: biochemical
MOP receptor [12] = molecular target: T3, MOP receptor; settings: cited from earlier work
DOP receptor [13] = molecular target: T2, DOP receptor; settings: agonist DPDPE; ref 4b; cited from earlier work
KOP receptor [14] = molecular target: T1, KOP receptor; settings: agonist U69,593; ref 4b; cited from earlier work

SMILES | EC50 (KOP receptor [1]) [µM] | [35S]GTPγS KOP % stim (KOP receptor [1]) [%] | Ki (DOP receptor [2]) [nM] | Ki (KOP receptor [3]) [nM] | EC50 (MOP receptor [4]) [µM] | [35S]GTPγS MOP % stim (MOP receptor [4]) [%] | [35S]GTPγS DOP % stim (DOP receptor [5]) [%] | EC50 (NOP receptor [6]) [µM] | intrinsic (agonist) activity in [35S]GTPγS assay at any of the opioid receptors (NOP receptor [6]) | [35S]GTPγS NOP % stim (NOP receptor [6]) [%] | further results
C[C@H]1CN(C2CCCCCCC2)CC[C@@]1(C)c1cccc(O)c1 [Compound 3, 3-((3R,4R)-1-Cyclooctyl-3,4-dimethylpiperidin-4-yl)phenol] | > 10 | 0 | 2910 ± 834 | 68.1 ± 2.21 | – | – | – | – | – | – | –
C[C@H]1CN(C[C@H]2Cc3ccc(O)cc3CN2)CC[C@@]1(C)c1cccc(O)c1 [Compound 4, (R)-3-(((3R,4R)-4-(3-Hydroxyphenyl)-3,4-dimethylpiperidin-1-yl)methyl)-1,2,3,4-tetrahydroisoquinolin-7-ol] | – | – | 205 | 410 ± 130 | > 10 | 0 | – | – | – | – | –
C[C@H]1CN(C[C@H]2Cc3ccccc3CN2)CC[C@@]1(C)c1cccc(O)c1 [Compound 5, 3-((3R,4R)-3,4-Dimethyl-1-(((R)-1,2,3,4-tetrahydroisoquinolin-3-yl)methyl)piperidin-4-yl)phenol] | > 10 | 0 | 38.8 ± 9.9 | 19.5 ± 6.6 | > 10 | 0 | 0 | > 10 | no intrinsic activity | 0 | EC50 (DOP receptor [5]): > 10 µM
CC(C)[C@@H](CN1CCC(c2cccc(O)c2)CC1)NC(=O)[C@H]1Cc2ccc(O)cc2CN1 [Compound 6, (R)-7-Hydroxy-N-((S)-1-(4-(3-hydroxyphenyl)piperidin-1-yl)-3-methylbutan-2-yl)-1,2,3,4-tetrahydroisoquinoline-3-carboxamide] | > 10 | 0 | – | – | > 10 | 0 | 0 | – | no intrinsic (agonist) activity | 0 | EC50 (DOP receptor [5]): > 10 µM; Kb (DOP receptor [7]): 24.9 ± 13 nM; nature of antagonism at DOP (DOP receptor [7]; agonist DPDPE concentration-response curves, listed as AT-076): competitive antagonist; also recorded: competitive antagonism; nature of antagonism at NOP (NOP receptor [8]; listed as AT-076): noncompetitive antagonist profile; also recorded: insurmountable antagonism; increase in NOP binding affinity compared with JDTic (NOP receptor [9]; ratio of Ki): 10 fold; nature of antagonism at KOP (KOP receptor [10]): noncompetitive antagonist profile; also recorded: insurmountable antagonism; Ke more potent than that of JDTic (MOP receptor [11]; at the MOP and DOP receptors): 3–6 fold; nature of antagonism at MOP (MOP receptor [11]; listed as AT-076): competitive antagonist; also recorded: competitive antagonism
CC(C)[C@@H](CN1CCC(c2cccc(O)c2)CC1)NC(=O)[C@H]1Cc2ccccc2CN1 [Compound 7, (R)-N-((S)-1-(4-(3-Hydroxyphenyl)piperidin-1-yl)-3-methylbutan-2-yl)-1,2,3,4-tetrahydroisoquinoline-3-carboxamide] | > 10 | 0 | 1400 ± 111 | 100 ± 0.9 | – | – | – | > 10 | – | 7.0 ± 3.2 | –
CC(C)[C@@H](CN1CCC(c2ccccc2)CC1)NC(=O)[C@H]1Cc2ccc(O)cc2CN1 [Compound 8, (R)-7-Hydroxy-N-((S)-3-methyl-1-(4-phenylpiperidin-1-yl)butan-2-yl)-1,2,3,4-tetrahydroisoquinoline-3-carboxamide] | 0.408 ± 0.041 | 72.3 ± 4 | > 10000 | 2.15 ± 0.82 | – | 0 | – | 0.0533 ± 0.0121 | – | 18.3 ± 1.3 | Ki (NOP receptor [9]): 10.9 ± 2.14 nM
CC(C)[C@@H](CN1CC[C@@](C)(c2cccc(O)c2)[C@@H](C)C1)NC(=O)[C@H]1Cc2ccc(O)cc2CN1 [JDTic, (3R)-7-hydroxy-N-((1S)-1-{[(3R,4R)-4-(3-hydroxyphenyl)-3,4-dimethyl-1-piperidinyl]methyl}-2-methylpropyl)-1,2,3,4-tetrahydro-3-isoquinolinecarboxamide, reference compound] | – | 0 | – | – | – | 0 | 0 | > 10 | no intrinsic activity | 0 | Ke MOP (antagonist potency) (MOP receptor [12]): 3.41 ± 0.36 ^f nM; intrinsic activity in [35S]GTPγS functional assay at NOP (NOP receptor [6]; compound alone): no intrinsic activity; Ke DOP (antagonist potency) (DOP receptor [13]): 79.3 ± 9.3 ^f nM; Kb (NOP receptor [8]): 680.2 ± 2.35 nM; nature of antagonism at NOP (NOP receptor [8]): noncompetitive antagonism; Ke KOP (antagonist potency) (KOP receptor [14]): 0.01 ± 0.00 ^f nM
Cc1cccc2c1CC[C@H](CN1CCC(c3c(Cl)cccc3Cl)CC1)C[C@@H]2O [SB-612111, (−)-cis-1-methyl-7-[[4-(2,6-dichlorophenyl)piperidin-1-yl]methyl]-6,7,8,9-tetrahydro-5H-benzocyclohepten-5-ol, reference compound] | – | – | – | – | – | – | – | – | – | 0 | –
